# Results: ChEMBL document CHEMBL1148054, “Chemical and bioactive constituents from Zanthoxylum simulans” (J Nat Prod, 1994)
# pEC50: −log10 of the molar value.
# Key:
# [1] = Antiplatelet activity against rabbit platelet assessed as inhibition of collagen-induced platelet aggregation at 100 ug/ml; format: functional; conditions: Oryctolagus cuniculus
# HL-60 [2] = assay: Induction of terminal cell differentiation in human HL60 cells at 7.7 uM after 4 days by NBT reduction assay; format: functional
# How it was run: (§1)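 Log-phase HL-60 cells (RPMI 1640, 5% heat-inactivated calf serum, 37°, 5% CO2) were diluted to 1.2×10^5 cells/ml, preincubated 18 h, then treated 4 days with samples in DMSO (final 0.1%; DMSO controls). 10^6 cells were mixed 1:1 with fresh PBS holding 2 mg/ml NBT and 5 μg/ml TPA, 1 h at 37°. Formazan-positive cells were counted microscopically as % NBT-positive.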
# HT-1080 = assay: Cytotoxicity against human HT1080 cells; format: functional; conditions: read-out: ED50 (the source's name)
# How it was run: (§2)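 Cultured human cancer lines and murine P-388 cells. Complete dose-response data from at least five concentrations of test substance, each tested in duplicate.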
# HL-60 [3] = assay: Induction of terminal cell differentiation in human HL60 cells assessed as naphthol AS-D chloroacetate esterase activity at 3.8 uM after 4 days; format: functional
# How it was run: (§3)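 HL-60 cells were grown in RPMI 1640 with 5% heat-inactivated calf serum at 37°, 5% CO2. They were diluted to 1.2×10^5 cells/ml, preincubated 18 h, then exposed 4 days to DMSO-dissolved samples (final DMSO 0.1%, matched vehicle controls). Specific esterase (naphthol AS-D chloroacetate) was scored cytochemically with a commercial kit as the percentage of differentiated cells.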
# SK-MEL = assay: Cytotoxicity against human SK-MEL cells; format: functional; conditions: read-out: ED50 (the source's name); how it was run: as §2
# HL-60 [4] = assay: Induction of cell differentiation in human HL60 cells assessed as alpha naphthyl esterase activity at 7.7 uM after 4 days; format: functional
# How it was run: (§4)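 HL-60 cells in RPMI 1640 with 5% heat-inactivated calf serum at 37° under 5% CO2. Log-phase cells diluted to 1.2×10^5 cells/ml and preincubated 18 h, then samples added in DMSO (final 0.1%, DMSO controls). Cells scored after 4 days.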
# P388 = assay: Cytotoxicity against mouse P388 cells; format: functional; conditions: read-out: ED50 (the source's name); how it was run: as §2
# HL-60 [5] = assay: Induction of terminal cell differentiation in human HL60 cells assessed as inhibition of [3H]thymidine incorporation at 61.5 uM after 4 days; format: functional; parameters: scale not given: the % may be the effect or the level left
# How it was run: (§5)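 HL-60 cells were kept in RPMI 1640 with 5% heat-inactivated calf serum and penicillin/streptomycin at 37° under 5% CO2. Log-phase cells were diluted to 1.2×10^5 cells/ml and preincubated 18 h. Samples were added in DMSO (final 0.1%; vehicle controls matched) for 4 days. Aliquots then got 0.5 μCi/ml [3H]thymidine for 16 h more, were harvested and scintillation-counted. % incorporation per 10^6 cells = sample DPM / DMSO-control DPM.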
# [6] = Antiplatelet activity against rabbit platelet assessed as inhibition of arachidonic acid-induced platelet aggregation at 100 ug/ml; format: functional; conditions: Oryctolagus cuniculus
# HL-60 [7] = assay: Induction of cell differentiation in human HL60 cells assessed as alpha naphthyl esterase activity at 3.8 uM after 4 days; format: functional; how it was run: as §4
# KB = assay: Cytotoxicity against human KB cells; format: functional; conditions: read-out: ED50 (the source's name); how it was run: as §2
# LNCaP = assay: Cytotoxicity against human LNCAP cells; format: functional; conditions: read-out: ED50; how it was run: as §2
# HL-60 [8] = assay: Induction of terminal cell differentiation in human HL60 cells at 3.8 uM after 4 days by NBT reduction assay; format: functional; how it was run: as §1
# HL-60 [9] = assay: Induction of cell differentiation in human HL60 cells assessed as alpha naphthyl esterase activity at 30.7 uM after 4 days; format: functional; how it was run: as §4
# [10] = Cytotoxicity against human BC1 cells; format: functional; conditions: read-out: ED50 (the source's name); how it was run: as §2
# HL-60 [11] = assay: Induction of cell differentiation in human HL60 cells assessed as alpha naphthyl esterase activity at 61.5 uM after 4 days; format: functional; how it was run: as §4
# [12] = Antiplatelet activity against rabbit platelet assessed as inhibition of platelet activating factor-induced platelet aggregation at 100 ug/ml; format: functional; conditions: Oryctolagus cuniculus
# [13] = Cytotoxicity against human multidrug-resistant KBV1 cells in absence of vinblastine; format: functional; conditions: KB-V1, read-out: ED50 (the source's name); how it was run: as §2
# A-431 = assay: Cytotoxicity against human A431 cells; format: functional; conditions: read-out: ED50 (the source's name); how it was run: as §2
# [14] = Cytotoxicity against human U373 cells; format: functional, U-373MG ATCC; conditions: U373 MG, read-out: ED50; how it was run: as §2
# HL-60 [15] = assay: Induction of terminal cell differentiation in human HL60 cells at 30.7 uM after 4 days by NBT reduction assay; format: functional; how it was run: as §1
# Lu1 = assay: Cytotoxicity against human Lu1 cells; format: functional; conditions: read-out: ED50 (the source's name); how it was run: as §2
# HL-60 [16] = assay: Induction of terminal cell differentiation in human HL60 cells assessed as naphthol AS-D chloroacetate esterase activity at 61.5 uM after 4 days; format: functional; how it was run: as §3
# HL-60 [17] = assay: Induction of terminal cell differentiation in human HL60 cells assessed as inhibition of [3H]thymidine incorporation at 15.4 uM after 4 days; format: functional; parameters: scale not given: the % may be the effect or the level left; how it was run: as §5
# HL-60 [18] = assay: Induction of terminal cell differentiation in human HL60 cells at 61.5 uM after 4 days by NBT reduction assay; format: functional; how it was run: as §1
# HL-60 [19] = assay: Induction of terminal cell differentiation in human HL60 cells assessed as naphthol AS-D chloroacetate esterase activity at 15.4 uM after 4 days; format: functional; how it was run: as §3
# HL-60 [20] = assay: Induction of terminal cell differentiation in human HL60 cells assessed as cell viability at 61.5 uM by trypan blue exclusion method; format: functional; conditions: read-out: Activity
# How it was run: (§6)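 HL-60 cells preincubated 18 h at 1.2×10^5 cells/ml, then exposed 4 days to samples in DMSO (final 0.1%). Viability by trypan blue exclusion: viable/(viable+dead)×100. Cell counts also taken after 4 days.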
# HL-60 [21] = assay: Induction of terminal cell differentiation in human HL60 cells assessed as inhibition of [3H]thymidine incorporation at 30.7 uM after 4 days; format: functional; parameters: scale not given: the % may be the effect or the level left; how it was run: as §5
# ZR-75-1 = assay: Cytotoxicity against human ZR-75-1 cells; format: functional; conditions: ZR-75-1, read-out: ED50; how it was run: as §2
# [22] = Cytotoxicity against human multidrug-resistant KBV1 cells in presence of vinblastine; format: functional; conditions: KB-V1, read-out: ED50 (the source's name); how it was run: as §2
# HL-60 [23] = assay: Induction of terminal cell differentiation in human HL60 cells assessed as naphthol AS-D chloroacetate esterase activity at 30.7 uM after 4 days; format: functional; how it was run: as §3
# Col2 = assay: Cytotoxicity against human Col2 cells; format: functional; conditions: read-out: ED50 (the source's name); how it was run: as §2
# HL-60 [24] = assay: Induction of terminal cell differentiation in human HL60 cells assessed as inhibition of [3H]thymidine incorporation at 3.8 uM after 4 days; format: functional; parameters: scale not given: the % may be the effect or the level left; how it was run: as §5
# HL-60 [25] = assay: Induction of terminal cell differentiation in human HL60 cells assessed as cell viability at 7.7 uM by trypan blue exclusion method; format: functional; conditions: read-out: Activity; how it was run: as §6
# HL-60 [26] = assay: Induction of terminal cell differentiation in human HL60 cells assessed as cell viability at 15.4 uM by trypan blue exclusion method; format: functional; conditions: read-out: Activity; how it was run: as §6
# HL-60 [27] = assay: Induction of terminal cell differentiation in human HL60 cells assessed as cell viability at 30.7 uM by trypan blue exclusion method; format: functional; conditions: read-out: Activity; how it was run: as §6
# HL-60 [28] = assay: Induction of terminal cell differentiation in human HL60 cells assessed as naphthol AS-D chloroacetate esterase activity at 7.7 uM after 4 days; format: functional; how it was run: as §3
# HL-60 [29] = assay: Induction of terminal cell differentiation in human HL60 cells at 15.4 uM after 4 days by NBT reduction assay; format: functional; how it was run: as §1
# HL-60 [30] = assay: Induction of terminal cell differentiation in human HL60 cells assessed as inhibition of [3H]thymidine incorporation at 7.7 uM after 4 days; format: functional; parameters: scale not given: the % may be the effect or the level left; how it was run: as §5
# HL-60 [31] = assay: Induction of terminal cell differentiation in human HL60 cells assessed as cell viability at 3.8 uM by trypan blue exclusion method; format: functional; conditions: read-out: Activity; how it was run: as §6
# HL-60 [32] = assay: Induction of cell differentiation in human HL60 cells assessed as alpha naphthyl esterase activity at 15.4 uM after 4 days; format: functional; how it was run: as §4
compound,measurement,setting,value
CC(C)C(=O)CCC1(C)C=Cc2c(c3ccccc3n(C)c2=O)O1 (stereo unspecified),inhibition at 100 µg/mL,[1],83.9%
same,Activity,HL-60 [2],4.5%
same,pEC50,HT-1080,< 4.22
same,Activity,HL-60 [3],5.5%
same,pEC50,SK-MEL,4.44
same,Activity,HL-60 [4],5%
same,pEC50,P388,5.01
same,Activity,HL-60 [5],31.6%
same,inhibition at 100 µg/mL,[6],100%
same,Activity,HL-60 [7],5%
same,pEC50,KB,4.33
same,EC50,LNCaP,> 60 µM
same,Activity,HL-60 [8],5.5%
same,Activity,HL-60 [9],12.22%
same,pEC50,[10],< 4.22
same,Activity,HL-60 [11],48.9%
same,inhibition at 100 µg/mL,[12],100%
same,pEC50,[13],4.61
same,pEC50,A-431,< 4.22
same,EC50,[14],> 60 µM
same,Activity,HL-60 [15],9.9%
same,pEC50,Lu1,< 4.22
same,Activity,HL-60 [16],5%
same,Activity,HL-60 [17],0%
same,Activity,HL-60 [18],53.1%
same,Activity,HL-60 [19],8%
same,viability at 61.5 µM,HL-60 [20],85%
same,Activity,HL-60 [21],0%
same,EC50,ZR-75-1,11.1 µM
same,pEC50,[22],5.40
same,Activity,HL-60 [23],9.4%
same,pEC50,Col2,< 4.22
same,Activity,HL-60 [24],0%
same,viability at 7.7 µM,HL-60 [25],98%
same,viability at 15.4 µM,HL-60 [26],98%
same,viability at 30.7 µM,HL-60 [27],96%
same,Activity,HL-60 [28],6.5%
same,Activity,HL-60 [29],8%
same,Activity,HL-60 [30],0%
same,viability at 3.8 µM,HL-60 [31],97%
same,Activity,HL-60 [32],5.5%
